Measurements taken from ChEMBL document CHEMBL1141100, “Design and synthesis of specific probes for human 5-HT4 receptor dimerization studies” (J Med Chem, 2005).

Assays:
[1] = target: T1, 5-hydroxytryptamine receptor 4 (Homo sapiens, UniProt Q13639); experiment: Binding affinity for 5-HT4 receptor using [3H]GR-113808
[2] = target: T1, 5-hydroxytryptamine receptor 4; experiment: Percent cAMP production in C6 glial cells expressing human 5-hydroxytryptamine 4 receptor; assay type: functional, cell-based
In short: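 Confluent C6 cells stably expressing human 5-HT4(e) receptor were serum-starved 4 h, then preincubated 15 min with 5 mM theophylline and 10 μM pargyline. Compounds (seven concentrations, 10^-10 to 10^-5) and/or 5-HT (1 μM) were added for 15 min at 37 °C. Stopped with 20% perchloric acid, neutralized, and cAMP measured by radioimmunoassay.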

T1 sequence (Q13639 whole entry): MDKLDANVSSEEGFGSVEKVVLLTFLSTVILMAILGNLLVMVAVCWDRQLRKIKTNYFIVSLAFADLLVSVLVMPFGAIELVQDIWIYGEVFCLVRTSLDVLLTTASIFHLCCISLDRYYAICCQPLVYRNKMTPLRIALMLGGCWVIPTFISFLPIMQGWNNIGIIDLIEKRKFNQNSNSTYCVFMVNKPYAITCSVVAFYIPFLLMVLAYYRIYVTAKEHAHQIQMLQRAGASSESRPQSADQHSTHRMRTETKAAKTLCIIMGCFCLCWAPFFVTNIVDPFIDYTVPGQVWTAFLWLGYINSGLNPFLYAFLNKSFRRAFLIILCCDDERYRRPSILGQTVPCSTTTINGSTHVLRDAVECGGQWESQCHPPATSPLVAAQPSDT

Row | SMILES | Ki [1] [nM] | cAMP [2] [%]
1 | COc1cc(N)c(Cl)cc1C(=O)OCCN1CCC(NC(=O)CCCC(=O)NC2CCN(CCOC(=O)c3cc(Cl)c(N)cc3OC)CC2)CC1 | 5 | 32
2 | COc1cc(N)c(Cl)cc1C(=O)OCCN1CCN(C(=O)CCCCCCCCCCC(=O)N2CCN(CCOC(=O)c3cc(Cl)c(N)cc3OC)CC2)CC1 | 200 | –
3 | COc1cc(N)c(Cl)cc1C(=O)OCCN1CCC(NC(=O)CCCCCCCCCCC(=O)NC2CCN(CCOC(=O)c3cc(Cl)c(N)cc3O)CC2)CC1 | 16 | 20
4 | COc1cc(N)c(Cl)cc1C(=O)OCCN1CCC(NC(=O)CCCCCC(=O)NC2CCN(CCOC(=O)c3cc(Cl)c(N)cc3OC)CC2)CC1 | 9 | 26
5 | COc1cc(N)c(Cl)cc1C(=O)OCCN1CCN(C(=O)CCCCCC(=O)N2CCN(CCOC(=O)c3cc(Cl)c(N)cc3OC)CC2)CC1 | 488 | –
6 | COc1cc(N)c(Cl)cc1C(=O)OCCN1CCCCC1 | – | 45
7 | COc1cc(N)c(Cl)cc1C(=O)OCCN1CCC(C(=O)NCCCOCCOCCOCNC(=O)C2CCN(CCOC(=O)c3cc(Cl)c(N)cc3OC)CC2)CC1 | 6 | 0
8 | COc1cc(N)c(Cl)cc1C(=O)OCCN1CCC(NC(=O)CCCCCNC(=O)C2CCN(CCOC(=O)c3cc(Cl)c(N)cc3OC)CC2)CC1 | 7 | 46
9 | COc1cc(N)c(Cl)cc1C(=O)OCCN1CCC(CNC(=O)CCCC(=O)NCC2CCN(CCOC(=O)c3cc(Cl)c(N)cc3OC)CC2)CC1 | 13 | 20
10 | COc1cc(N)c(Cl)cc1C(=O)OCCN1CCC(CCNC(=O)CCCCCCCCCCC(=O)NCCC2CCN(CCOC(=O)c3cc(Cl)c(N)cc3OC)CC2)CC1 | 9 | 6
11 | COc1cc(N)c(Cl)cc1C(=O)OCCN1CCC(CNC(=O)CCC(=O)NCC2CCN(CCOC(=O)c3cc(Cl)c(N)cc3OC)CC2)CC1 | 7 | 16
12 | COc1cc(N)c(Cl)cc1C(=O)OCCN1CCC(NC(=O)CCCCCCCCCCC(=O)NC2CCN(Cc3ccccc3)CC2)CC1 | 14 | 35
13 | COc1cc(N)c(Cl)cc1C(=O)OCCN1CCC(C(=O)NCCCCCCCCCCNC(=O)C2CCN(CCOC(=O)c3cc(Cl)c(N)cc3OC)CC2)CC1 | 8 | 8
14 | COc1cc(N)c(Cl)cc1C(=O)OCCN1CCC(NC(=O)CCCNC(=O)C2CCN(CCOC(=O)c3cc(Cl)c(N)cc3OC)CC2)CC1 | 31 | 42
15 | COc1cc(N)c(Cl)cc1C(=O)OCCN1CCC(NC(=O)CCC(=O)NC2CCN(CCOC(=O)c3cc(Cl)c(N)cc3OC)CC2)CC1 | 21 | 47
16 | COc1cc(N)c(Cl)cc1C(=O)OCCN1CCC(C(=O)NCCCCCNC(=O)C2CCN(CCOC(=O)c3cc(Cl)c(N)cc3OC)CC2)CC1 | 5 | 5

Row | SMILES | Ki [1] [nM] | cAMP [2] [%]
17 | COc1cc(N)c(Cl)cc1C(=O)OCCN1CCC(CCNC(=O)CCCCCC(=O)NCCC2CCN(CCOC(=O)c3cc(Cl)c(N)cc3OC)CC2)CC1 | 11 | 31
18 | COc1cc(N)c(Cl)cc1C(=O)OCCN1CCC(CCNC(=O)CCC(=O)NCCC2CCN(CCOC(=O)c3cc(Cl)c(N)cc3OC)CC2)CC1 | 5 | 15
19 | COc1cc(N)c(Cl)cc1C(=O)OCCN1CCC(NC(=O)CCNC(=O)C2CCN(CCOC(=O)c3cc(Cl)c(N)cc3OC)CC2)CC1 | 24 | 10
20 | COc1cc(N)c(Cl)cc1C(=O)OCCN1CCC(C(=O)NCCOCCNC(=O)C2CCN(CCOC(=O)c3cc(Cl)c(N)cc3OC)CC2)CC1 | 19 | 0
21 | COc1cc(N)c(Cl)cc1C(=O)OCCN1CCC(C(=O)NCCCNC(=O)C2CCN(CCOC(=O)c3cc(Cl)c(N)cc3OC)CC2)CC1 | 13 | 13
22 | COc1cc(N)c(Cl)cc1C(=O)OCCN1CCC(NC(=O)CCCCCCCCCCNC(=O)C2CCN(CCOC(=O)c3cc(Cl)c(N)cc3OC)CC2)CC1 | 20 | 5
23 | COc1cc(N)c(Cl)cc1C(=O)OCCN1CCC(C(=O)NCCNC(=O)C2CCN(CCOC(=O)c3cc(Cl)c(N)cc3OC)CC2)CC1 | 37 | 3
24 | COc1cc(N)c(Cl)cc1C(=O)OCCN1CCC(CCNC(=O)CCCC(=O)NCCC2CCN(CCOC(=O)c3cc(Cl)c(N)cc3OC)CC2)CC1 | – | 24
25 | COc1cc(N)c(Cl)cc1C(=O)OCCN1CCC(C(=O)NCCOCCOCCNC(=O)C2CCN(CCOC(=O)c3cc(Cl)c(N)cc3OC)CC2)CC1 | 3 | 3
26 | COc1cc(N)c(Cl)cc1C(=O)OCCN1CCC(CNC(=O)CCCCCCCCCCC(=O)NCC2CCN(CCOC(=O)c3cc(Cl)c(N)cc3OC)CC2)CC1 | 22 | 21
27 | COc1cc(N)c(Cl)cc1C(=O)OCCN1CCC(NC(=O)CCCCCCCCCCN)CC1 | 13 | 50
28 | COc1cc(N)c(Cl)cc1C(=O)OCCN1CCC(C(=O)NCc2cccc(CNC(=O)C3CCN(CCOC(=O)c4cc(Cl)c(N)cc4OC)CC3)c2)CC1 | 5 | 16
29 | COc1cc(N)c(Cl)cc1C(=O)OCCN1CCC(NC(=O)CCCCCCCCCCNc2nc(NCCCCCCCCCCC(=O)NC3CCN(CCOC(=O)c4cc(Cl)c(N)cc4OC)CC3)nc(NCc3ccccc3)n2)CC1 | 113 | 12
30 | COc1cc(N)c(Cl)cc1C(=O)OCCN1CCC(NC(=O)CCCCCCCCCCN(CCCCCCCCCCC(=O)NC2CCN(CCOC(=O)c3cc(Cl)c(N)cc3OC)CC2)CC(=O)NCC2CCNCC2)CC1 | 50 | 10
31 | COc1cc(N)c(Cl)cc1C(=O)OCCN1CCC(NC(=O)CCc2ccc3c(c2)oc2cc(CCC(=O)NC4CCN(CCOC(=O)c5cc(Cl)c(N)cc5OC)CC4)ccc23)CC1 | 47 | 23
32 | COc1cc(N)c(Cl)cc1C(=O)OCCN1CCC(CNC(=O)CCCCCC(=O)NCC2CCN(CCOC(=O)c3cc(Cl)c(N)cc3OC)CC2)CC1 | 26 | 20
